Tn7 DDE FP – inhibitors of Tn7 peptide binding to fibrin DD(E), primary screen, biochemical, fluorescence polarization, human fibrin, Tn7 probe | FP displacement of FITC-Tn7 peptide from fibrin DD(E); 0% = median of compound wells per plate | inhibition, % at 8.3 µM | hit rate 0.13% among 370,000;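 active means inhibition above the mean of compounds falling within the control limits plus 3 SD of them, cut at about 14% in these data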
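Assay system: Human fibrin DD(E) protein | Medium: Tris buffer with calcium and detergent, pH 7.8 | Reagent: 0.1 µM fluorescent Tn7 | Compound dosing: Single point at 8.3 µM | Times: 10 min preincubation, 3 h with tracer, room temperature | Detection: Fluorescence polarization of the labelled Tn7 tracer | Controls: Aha-Tn7 high control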
DAGLB inh – DAGLB lipase inhibitors, primary screen, biochemical, fluorescence, HTS. HEK293T DAGLB membrane lysate, EnzChek fluorogenic substrate. Diacylglycerol lipase-beta (Homo sapiens), Q8NCG7. hit rate 0.059% among 340,000. inhibition, % at 5.17 µM; in the data active means inhibition above about 34%
Target sequence (Q8NCG7 whole entry, looked up): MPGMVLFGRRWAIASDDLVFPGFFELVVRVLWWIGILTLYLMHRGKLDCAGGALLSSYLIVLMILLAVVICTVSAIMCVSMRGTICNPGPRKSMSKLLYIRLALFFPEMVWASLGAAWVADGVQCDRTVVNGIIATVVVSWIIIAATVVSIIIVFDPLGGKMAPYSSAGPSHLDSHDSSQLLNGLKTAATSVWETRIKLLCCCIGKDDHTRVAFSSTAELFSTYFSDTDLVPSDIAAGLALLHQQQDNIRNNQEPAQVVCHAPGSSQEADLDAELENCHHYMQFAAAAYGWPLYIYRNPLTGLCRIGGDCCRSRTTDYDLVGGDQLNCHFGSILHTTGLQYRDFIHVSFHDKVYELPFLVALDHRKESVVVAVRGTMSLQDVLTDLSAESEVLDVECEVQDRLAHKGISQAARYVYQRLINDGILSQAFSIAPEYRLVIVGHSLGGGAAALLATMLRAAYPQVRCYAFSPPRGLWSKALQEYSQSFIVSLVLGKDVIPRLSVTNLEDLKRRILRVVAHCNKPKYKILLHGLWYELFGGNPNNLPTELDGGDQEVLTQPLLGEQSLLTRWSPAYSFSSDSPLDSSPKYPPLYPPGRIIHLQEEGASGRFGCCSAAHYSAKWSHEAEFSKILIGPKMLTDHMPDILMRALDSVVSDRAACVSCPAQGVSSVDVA
H9c2 TAG inh – inhibitors of triacylglycerol accumulation, primary screen, cell-based, uHTS, fluorescence, H9c2 | H9c2 cells, Nile Red lipid (TAG) fluorescence; cells loaded with 200 µM oleic acid | hit rate 0.66% among 230,000 | AID 651582, 2012 | inhibition, % at 12.5 µM;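 active means pattern-corrected inhibition of lipid staining of at least 50% with the nuclear-stain viability signal not falling by more than 50%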
Cardio protect – cardioprotection against H2O2-induced cell death, primary screen, uHTS, H9c2 cells, ATPLite luminescence | hit rate 0.63% among 360,000 | protection from H2O2 cell death, % at 20 µM | H9c2 cardiomyocytes, H2O2 injury protection, 2 h;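 active means compounds giving at least 50% protection of heart cells from peroxide-induced death in the single-dose screen, raw or plate-pattern-corrected value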
DDE Tn6 FP inh – inhibitors of Tn6 peptide binding to fibrin DD(E), primary screen, biochemical, fluorescence polarization, human fibrin, Tn6 probe. Fibrinogen beta chain (Homo sapiens), P02675. Fibrin DD(E) TRITC-Tn6 fluorescence polarization displacement. inhibition, % at 8.3 µM. hit rate 0.21% among 370,000. AID 720509, 2013;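 active means inhibition above a per-campaign cutoff: mean of compounds within control limits plus 3 SD, cut at about 15% in these data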
MT1-MMP act inh – blockers of MT1-MMP proenzyme processing, primary screen, HT1080 RFP-PRO-GFP cells, GFP/RFP fluorescence; Matrix metalloproteinase-14 (Homo sapiens), P50281; GFP/RFP ratio fluorescence, overnight; percent of plate control window, DMSO zero; GFP/RFP ratio change, % at 20 µM; hit rate 0.061% among 360,000; AID 651647, 2012;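 active means GFP/RFP ratio change of at least 30% with cell ATP level not reduced by more than half and red fluorescence within 50% of control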
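Material: RFP-PRO-GFP reporter HT1080 cells. Dosing: single-point 20 µM compound, 1% DMSO. Controls: DMSO and RFP-L50D-GFP cell wells. Timing: cells overnight before dosing, compound overnight, 37 °C, 5% CO2. Measure: GFP/RFP fluorescence ratio.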
DDE Tn6 FP ctr – counter-screen hit for Tn6 peptide-fibrin DD(E) binding disruption | shares compounds with DDE Tn6 FP inh | TRITC-Tn6 fluorescence polarization displacement; 0% = median of compound wells, not DMSO | inhibition, % at 8.3 µM | hit rate 2% among 680;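 active means inhibition above the mean of test compounds lying between the control limits plus 3 SD of those, cut at about 14% in these data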
Tn6 DDE conf – inhibitors of Tn6 peptide binding to fibrin DD(E), confirmation, biochemical, fluorescence polarization, human fibrin, Tn6 probe | shares compounds with DDE Tn6 FP inh | FP displacement of TRITC-Tn6 peptide from DD(E); 0% = per-plate median of test wells | inhibition, % at 8.3 µM | hit rate 10% among 680 | AID 720631, 2013;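 active means inhibition above the mean of compounds lying within the control limits plus 3 SD, cut at about 16% in these data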
Numbers stand for hits; i = inactive; nt = no result given; + = active, no number. Shown are actives, neighbours in structure and some others; about 1.4% of the full set was active somewhere.

SMILES	Tn7 DDE FP	DAGLB inh	H9c2 TAG inh	Cardio protect	DDE Tn6 FP inh	MT1-MMP act inh	DDE Tn6 FP ctr	Tn6 DDE conf
Oc1ccc2ccccc2c1N=Nc1ccccn1	i	i	i	i	i	i	nt	nt
COC(=O)[C@H](C(C)C)N(Cc1cn(Cc2ccccc2)nn1)S(=O)(=O)c1ccccc1Br	i	nt	nt	nt	i	nt	nt	nt
CC(C1CC1)N(Cc1ccccc1)C(=O)NC(=O)c1ccccc1 (centres undefined)	i	i	i	i	18	i	i	i
Cc1ccccc1OCC(=O)N/N=C/c1cccc2cccnc12	i	i	i	i	i	i	nt	nt
COC(=O)[C@]12C[C@H](CC(=O)NCc3cccc4ccccc34)C(=O)N(Cc3ccc(Cl)cc3Cl)C1=C[C@H](C(C)(C)C)O[C@@H]2C	i	nt	nt	nt	i	nt	nt	nt
COCCNC(=O)Cn1c(=O)n(Cc2ccc(C(=O)NCCc3ccc(OC)c(OC)c3)cc2)c(=O)c2ccccc21	i	i	i	i	17	i	i	i
CC(C)OCCCNC(=O)Cn1ncc2c(=O)oc3ccccc3c21	i	i	i	i	i	i	nt	nt
CCOc1ccc(-n2c(SCC(=O)Nc3ccc(Oc4ccccc4)cc3)nnc2-c2ccncc2)cc1	i	nt	nt	nt	i	nt	nt	nt
C/C(=N\NC(=O)c1cc(-c2ccccc2)nc2ccccc12)c1ccc(Cl)cc1	i	nt	nt	nt	i	nt	nt	nt
Cc1cccc(NC(=O)CCS(=O)(=O)c2ccccc2)c1C	i	nt	nt	nt	i	nt	nt	nt
CCN(CC)CCN(C(=O)CCOc1ccccc1)c1nc2ccc(F)cc2s1	i	i	i	i	15.8	i	i	i
COCCCNC(=O)c1ccc(Cn2c(=O)c3ccccc3n(CC(=O)NCc3ccco3)c2=O)cc1	i	i	i	i	i	i	nt	nt
COc1cccc(C(=O)NCc2ccc3c(c2)cc(C)n3C)c1	i	i	i	i	22.4	i	i	i
c1ccc(Nc2ccccc2Nc2ccccn2)nc1	i	i	nt	i	16.1	i	i	i
Cc1ccc(C(=O)NCC(=O)OC(C)C(=O)NC2CCCc3ccccc32)cc1 (centres undefined)	i	i	i	i	15.7	i	i	i
COc1ccc(C(CCOC(=O)Oc2ccccc2)c2cc(OC)c(OC)c(OC)c2)cc1 (centres undefined)	i	nt	nt	nt	i	nt	nt	nt
COc1ccccc1C(=O)NC(=O)COC(=O)c1ccc(NC(=O)CC#N)cc1	i	i	i	i	17.6	i	i	i
CC(C)(C)n1nc2c(c1NC(=O)COc1ccc(F)cc1)CS(=O)(=O)C2	i	i	i	i	16	i	i	i
COC(=O)c1cc(C(=O)OCC(=O)NC2CCCCCCC2)cc([N+](=O)[O-])c1	i	i	i	i	16.6	i	i	i
NC(=O)c1cccc(-c2ccnc3c2CC(C(=O)NCc2ccco2)O3)c1 (centres undefined)	i	nt	i	i	i	i	nt	nt
O=C(c1cc(Cl)cc(Cl)c1)N1CCC(=O)N([C@H](COCc2ccccc2)Cc2ccccc2)CC1	i	nt	nt	nt	i	i	nt	nt
Cc1cc(C(=O)N/N=C/c2ccc(OC(=O)c3ccccc3Br)cc2)n[nH]1	i	i	i	i	i	i	nt	nt
O=c1oc2ccccc2cc1C1=Nn2c(nnc2-c2cccnc2)SC1	i	i	i	i	15.4	i	i	i
COCC(=O)N(C)[C@H]1C[C@H]2c3[nH]c4c(-c5ccccc5)cccc4c3CCN2C(=O)[C@H]1[C@H](C)O	i	nt	nt	nt	i	nt	nt	nt
CC(=O)Nc1ccc(SCCC2CCCCN2C)cc1 (centres undefined)	i	i	nt	i	i	i	nt	nt
SMILES	Tn7 DDE FP	DAGLB inh	H9c2 TAG inh	Cardio protect	DDE Tn6 FP inh	MT1-MMP act inh	DDE Tn6 FP ctr	Tn6 DDE conf
N=c1c[n+](N2CCOCC2)[n-]o1	i	i	i	i	19.4	i	i	i
CCc1nc2ccc(C(=O)NCCOc3ccc(OC)cc3)cn2c1N(C)C(=O)C1CCCCC1	i	nt	i	i	16	i	i	i
CC1N(C)c2cc(NC(=O)c3ccco3)ccc2C1(C)C (centres undefined)	i	i	nt	i	+	i	i	i
CCCOc1ccc(-c2nc(CSCC(=O)NC3CC3)c(C)o2)cc1	i	nt	nt	nt	i	nt	nt	nt
C[C@@H]1CN([C@H](C)CO)C(=O)c2cc(NC(=O)Nc3ccc(C(F)(F)F)cc3)ccc2O[C@H]1CN(C)S(=O)(=O)c1ccccc1	i	i	i	i	48	i	14	i
CN(Cc1cn(Cc2cccc(Cl)c2)nn1)C1CN(Cc2cn(Cc3cccc(Cl)c3)nn2)S(=O)(=O)C1 (centres undefined)	i	nt	nt	nt	15.9	i	i	i
O=C(N/N=C/c1cc(Cl)ccc1O)c1ccc(Br)cc1	i	i	nt	i	i	i	nt	nt
CNc1nc(Cl)c(SC)c(NCc2cccc(OC)c2)n1	i	i	nt	i	17.4	i	i	i
C=CCn1c(CC#N)nnc1N1CCOCC1	i	i	nt	i	15.8	i	i	i
CCN(CC(=O)NC1CCCC1)S(=O)(=O)c1ccc(Br)cc1	i	i	i	i	16.5	i	i	i
COC(=O)[C@]12CCCCC=C1N(Cc1ccc(OC)cc1)C(=O)[C@@H]2CC(=O)N1CCSCC1	i	nt	nt	nt	i	nt	nt	nt
CC1CN(S(=O)(=O)c2ccc(C(=O)Nc3nnc(-c4ccco4)o3)cc2)CC(C)O1 (centres undefined)	i	i	i	i	i	i	nt	nt
CC(C)Cn1c2c(c(O)c(C(=O)Nc3ccc(F)cc3)c1=O)CCCC2	i	i	i	i	16	i	i	i
COC(=O)c1cc(Br)c(=O)n(CCN2CCCC2)c1	i	i	i	i	16.8	i	i	i
Cn1c(N)c(C(=O)COC(=O)CC2CC3CCC2C3)c(=O)n(C)c1=O (centres undefined)	i	i	i	i	16	i	i	i
COc1ccc(-n2c(Cc3cccs3)nnc2SCC(=O)Nc2ccc(OCc3ccccc3)cc2)cc1	i	nt	nt	nt	i	nt	nt	nt
COc1ccc(NC(=O)c2cc3ccccc3cc2OC)cc1OC	i	i	nt	i	i	i	nt	nt

High-throughput results from PubChem.
